ChEMBL document CHEMBL2163305, “Nanomolar potency and metabolically stable inhibitors of kidney urea transporter UT-B” (J Med Chem, 2012)

Columns and labels:
[1] = Metabolic stability in rat liver microsomes assessed as compound remaining at 5 uM after 30 mins; format: ADME, Microsome; settings: read-out: Stability
[2] = Half life in rat liver microsomes at 5 uM; format: ADME, Microsome
[3] = Drug excretion in mouse urine at 400 ug, ip administered as bolus dose; format: ADME, organism-based; settings: in vivo
Blood = assay: Drug uptake in mouse blood at 200 ug, ip at 6 hrs; format: ADME, organism-based; settings: in vivo
How it was run: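 Mice (8–10 weeks, 25–35 g) received 200 μg of each of two inhibitors together by ip injection in DMSO/Tween-80/PEG400 formulation. Blood taken at 6 h, diluted with equal volume of water, extracted with ethyl acetate, LC/MS against standards. SE, 3 mice.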

Homo sapiens = species on record: Homo sapiens; assay: Inhibition of UT-B-mediated urea transport in human erythrocytes incubated for 10 mins prior to urea addition by Stopped-flow light scattering assay; format: cell-based
How it was run: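 Human venous blood in heparin, kept at 4 °C and used within 48 h, diluted in PBS to ~0.5% hematocrit. Inhibitor for 10 min, then mixed 1:1 in stopped-flow to impose a 100 mM inward urea gradient. Cell swelling followed as 90° scattered light at 530 nm. Urea permeability and % inhibition computed.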

Mus musculus = assay: Antidiuretic activity in mouse assessed as reduction in urine osmolality at 400 ug, ip administered 1 hr followed by dDAVP administration (reference value: >3 Osm/kg); format: functional
Kidney = assay: Drug uptake in mouse kidney at 400 ug, ip administered as bolus dose; format: ADME, organism-based; settings: in vivo, read-out: Drug uptake

Row | remaining at 0.5 h, 5 µM [1] [%] | SMILES | further results
1 | 95 | O=S(=O)(c1ccc(OC(F)(F)F)cc1)c1nnn2c1nc(NCc1cccs1)c1sccc12 | –
2 | < 5 | CC(C)c1ccc(S(=O)(=O)c2nnn3c2nc(NCc2cccs2)c2sccc23)cc1 | –
3 | < 5 | O=S(=O)(c1cccs1)c1nnn2c1nc(NCc1cccs1)c1sccc12 | –
4 | 60 | O=S(=O)(c1ccc(Br)cc1)c1nnn2c1nc(NCc1cccs1)c1sccc12 | –
5 | 7 | COc1ccc(CNc2nc3c(S(=O)(=O)c4ccc(C(C)C)cc4)nnn3c3ccsc23)cc1 | –
6 | > 99 | CC(C)c1ccc(S(=O)(=O)c2nnn3c2nc(NCc2ccco2)c2sccc23)cc1 | –
7 | 45 | CC(C)c1ccc(S(=O)(=O)c2nnn3c2nc(NCc2cccc4ccccc24)c2sccc23)cc1 | –
8 | 99 | O=S(=O)(c1ccc(C(F)(F)F)cc1)c1nnn2c1nc(NCc1cccs1)c1sccc12 | –
9 | 6 | COc1ccc(S(=O)(=O)c2nnn3c2nc(NCc2cccs2)c2sccc23)cc1 | –
10 | 27 | O=S(=O)(c1ccc(F)cc1)c1nnn2c1nc(NCc1cccs1)c1sccc12 | –

Row | SMILES | remaining at 0.5 h, 5 µM [1] [%] | further results
11 | CC(F)(F)c1ccc(S(=O)(=O)c2nnn3c2nc(NCc2cccs2)c2sccc23)cc1 | 96 | half-life at 5 µM [2]: 2 h; Drug excretion [3]: > 1 µM; Drug uptake (Blood): Active; inhibition (Homo sapiens): Dose-dependent effect; Activity (Mus musculus): 0.5 Osm/kg; concentration (Kidney): > 1000 nM
12 | CCc1ccc(S(=O)(=O)c2nnn3c2nc(NCc2cccs2)c2sccc23)cc1 | < 5 | half-life at 5 µM [2]: 0.0467 h; Drug uptake (Blood): Active
